Results reported in ChEMBL document CHEMBL4138085, “Design, synthesis and antimicrobial evaluation of novel benzimidazole-incorporated sulfonamide analogues” (Eur J Med Chem, 2017).
Converted amounts (≈) assume the structure as drawn.

Columns and labels:
Candida albicans = assay: Antifungal activity against Candida albicans ATCC 76615 after 24 hrs by NCCLS two fold broth microdilution method; format: functional; conditions: ATCC 76615, 24 h
How it was run: (§1)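 Two-fold serial microdilution following NCCLS. A spore suspension in sterile distilled water was prepared from one-day-old cultures grown on Sabouraud agar and adjusted to a final 1–5 × 10^3 spores/mL. DMSO stocks were diluted in RPMI 1640 to eleven concentrations (0.5–512 µg/mL), inoculated and held at 35 °C for 24 h. Growth was read visually and spectrophotometrically, MIC was the lowest concentration with complete inhibition, and runs were in triplicate.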

Cyberlindnera jadinii = assay: Antifungal activity against Candida utilis after 24 hrs by NCCLS two fold broth microdilution method; format: functional; conditions: Williopsis jadinii; how it was run: as §1
Saccharomyces cerevisiae = assay: Antifungal activity against Saccharomyces cerevisiae after 24 hrs by NCCLS two fold broth microdilution method; format: functional; how it was run: as §1
Pichia norvegensis = assay: Antifungal activity against Candida mycoderma after 24 hrs by NCCLS two fold broth microdilution method; format: functional
Salmonella typhi = assay: Antibacterial activity against Bacillus typhi after 24 hrs by NCCLS two fold broth microdilution method; format: functional, Salmonella enterica subsp. enterica serovar Typhi; conditions: Salmonella enterica
How it was run: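 Two-fold serial broth microdilution per NCCLS. DMSO stocks diluted in Mueller–Hinton broth to 512, 256, 128, 64, 32, 16, 8, 4, 2, 1, 0.5 µg/mL. Chloromycin and norfloxacin as reference drugs; DMSO with inoculum, no drug, as solvent control. Incubation 37 °C for 24 h. Growth read visually and spectrophotometrically. MIC is the lowest concentration completely inhibiting growth; triplicate.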

Escherichia coli = assay: Antibacterial activity against Escherichia coli ATCC 8099 after 24 hrs by NCCLS two fold broth microdilution method; format: functional; conditions: ATCC 8099, 24 h
How it was run: (§2)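 Two-fold serial broth microdilution in 96-well plates following NCCLS. Plates were inoculated and incubated at 37 °C for 24 h, with growth read visually and spectrophotometrically. MIC was taken as the lowest concentration giving complete growth inhibition. Run in triplicate, with a DMSO-plus-inoculum solvent control.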

Staphylococcus aureus [1] = assay: Antibacterial activity against methicillin-resistant Staphylococcus aureus N315 after 24 hrs by NCCLS two fold broth microdilution method; format: functional; conditions: N315, 24 h
How it was run: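 Two-fold serial broth microdilution per NCCLS. Chloromycin and norfloxacin as reference drugs; DMSO with inoculum, no drug, as solvent control. Incubation 37 °C for 24 h. Growth read visually and spectrophotometrically. MIC is the lowest concentration completely inhibiting growth; triplicate.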

Bacillus = assay: Antibacterial activity against Bacillus proteus ATCC 13315 after 24 hrs by NCCLS two fold broth microdilution method; format: functional; conditions: ATCC 13315, 24 h
How it was run: as §2, with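 “NCCLS. Compounds were dissolved in DMSO as stocks, then diluted in Mueller–Hinton broth to final concentrations of 0.5–512 µg/mL.” for “NCCLS.”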

Bacillus subtilis = assay: Antibacterial activity against Bacillus subtilis ATCC 21216 after 24 hrs by NCCLS two fold broth microdilution method; format: functional; conditions: ATCC 21216, 24 h
How it was run: as §2, with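 “NCCLS. Compounds were dissolved in DMSO as stocks, then diluted in Mueller–Hinton broth to final concentrations of 0.5–512 µg/mL.” for “NCCLS.”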

Aspergillus flavus = assay: Antifungal activity against Aspergillus flavus after 24 hrs by NCCLS two fold broth microdilution method; format: functional; how it was run: as §1
Micrococcus luteus = assay: Antibacterial activity against Micrococcus luteus ATCC 4698 after 24 hrs by NCCLS two fold broth microdilution method; format: functional; conditions: NCTC 2665, 24 h
How it was run: as §2, with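 “NCCLS. Compounds were dissolved in DMSO as stocks, then diluted in Mueller–Hinton broth to final concentrations of 0.5–512 µg/mL.” for “NCCLS.”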

Staphylococcus aureus [2] = assay: Antibacterial activity against Staphylococcus aureus ATCC 25923 after 24 hrs by NCCLS two fold broth microdilution method; format: functional; conditions: ATCC 25923, 24 h
How it was run: as §2, with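 “NCCLS. Compounds were dissolved in DMSO as stocks, then diluted in Mueller–Hinton broth to final concentrations of 0.5–512 µg/mL.” for “NCCLS.”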

Pseudomonas aeruginosa = assay: Antibacterial activity against Pseudomonas aeruginosa ATCC 27853 after 24 hrs by NCCLS two fold broth microdilution method; format: functional; conditions: ATCC 27853, 24 h; how it was run: as §2

Structure (SMILES) | MIC (Candida albicans) | MIC (Cyberlindnera jadinii) | MIC (Saccharomyces cerevisiae) | MIC (Pichia norvegensis) | MIC (Salmonella typhi) | MIC (Escherichia coli) | MIC (Staphylococcus aureus [1]) | MIC (Bacillus) | MIC (Bacillus subtilis) | MIC (Aspergillus flavus) | MIC (Micrococcus luteus) | MIC (Staphylococcus aureus [2]) | MIC (Pseudomonas aeruginosa)
CC(=O)Nc1ccc(S(=O)(=O)Cc2nc3ccccc3n2Cc2ccc(Cl)c(Cl)c2)cc1 | 64 µg/mL (≈ 131 µM) | 512 µg/mL (≈ 1050 µM) | 32 µg/mL (≈ 65.5 µM) | 512 µg/mL (≈ 1050 µM) | 512 µg/mL (≈ 1050 µM) | 256 µg/mL (≈ 524 µM) | 512 µg/mL (≈ 1050 µM) | 128 µg/mL (≈ 262 µM) | 128 µg/mL (≈ 262 µM) | 16 µg/mL (≈ 32.8 µM) | 256 µg/mL (≈ 524 µM) | 64 µg/mL (≈ 131 µM) | 512 µg/mL (≈ 1050 µM)
Nc1ccc(S(=O)(=O)Cc2nc3ccccc3n2Cc2ccc(F)cc2)cc1 | 32 µg/mL (≈ 80.9 µM) | 128 µg/mL (≈ 324 µM) | 32 µg/mL (≈ 80.9 µM) | 512 µg/mL (≈ 1290 µM) | 16 µg/mL (≈ 40.5 µM) | 256 µg/mL (≈ 647 µM) | 512 µg/mL (≈ 1290 µM) | 128 µg/mL (≈ 324 µM) | 512 µg/mL (≈ 1290 µM) | 256 µg/mL (≈ 647 µM) | 512 µg/mL (≈ 1290 µM) | 16 µg/mL (≈ 40.5 µM) | 16 µg/mL (≈ 40.5 µM)
CC(=O)Nc1ccc(S(=O)(=O)Cc2nc3ccccc3n2Cc2cccc(Cl)c2)cc1 | 512 µg/mL (≈ 1130 µM) | 512 µg/mL (≈ 1130 µM) | 128 µg/mL (≈ 282 µM) | 256 µg/mL (≈ 564 µM) | 128 µg/mL (≈ 282 µM) | 64 µg/mL (≈ 141 µM) | 128 µg/mL (≈ 282 µM) | 128 µg/mL (≈ 282 µM) | 128 µg/mL (≈ 282 µM) | 256 µg/mL (≈ 564 µM) | 64 µg/mL (≈ 141 µM) | 32 µg/mL (≈ 70.5 µM) | 256 µg/mL (≈ 564 µM)
CC(=O)Nc1ccc(S(=O)(=O)Cc2nc3ccccc3[nH]2)cc1 | 32 µg/mL (≈ 97.2 µM) | 16 µg/mL (≈ 48.6 µM) | 32 µg/mL (≈ 97.2 µM) | 64 µg/mL (≈ 194 µM) | 128 µg/mL (≈ 389 µM) | 64 µg/mL (≈ 194 µM) | 128 µg/mL (≈ 389 µM) | 64 µg/mL (≈ 194 µM) | 32 µg/mL (≈ 97.2 µM) | 128 µg/mL (≈ 389 µM) | 128 µg/mL (≈ 389 µM) | 32 µg/mL (≈ 97.2 µM) | 32 µg/mL (≈ 97.2 µM)
CCn1c(CS(=O)(=O)c2ccc(N)cc2)nc2ccccc21 | 256 µg/mL (≈ 812 µM) | 64 µg/mL (≈ 203 µM) | 512 µg/mL (≈ 1620 µM) | 512 µg/mL (≈ 1620 µM) | 128 µg/mL (≈ 406 µM) | 64 µg/mL (≈ 203 µM) | 128 µg/mL (≈ 406 µM) | 64 µg/mL (≈ 203 µM) | 64 µg/mL (≈ 203 µM) | 32 µg/mL (≈ 101 µM) | 128 µg/mL (≈ 406 µM) | 64 µg/mL (≈ 203 µM) | 64 µg/mL (≈ 203 µM)
CCCCCCCCn1c(CS(=O)(=O)c2ccc(N)cc2)nc2ccccc21 | 64 µg/mL (≈ 160 µM) | 512 µg/mL (≈ 1280 µM) | 512 µg/mL (≈ 1280 µM) | 256 µg/mL (≈ 641 µM) | 512 µg/mL (≈ 1280 µM) | 512 µg/mL (≈ 1280 µM) | 512 µg/mL (≈ 1280 µM) | 512 µg/mL (≈ 1280 µM) | 512 µg/mL (≈ 1280 µM) | 512 µg/mL (≈ 1280 µM) | 512 µg/mL (≈ 1280 µM) | 512 µg/mL (≈ 1280 µM) | 512 µg/mL (≈ 1280 µM)
CC(=O)Nc1ccc(S(=O)(=O)Cc2nc3ccccc3n2Cc2ccc(Cl)cc2)cc1 | 128 µg/mL (≈ 282 µM) | 512 µg/mL (≈ 1130 µM) | 64 µg/mL (≈ 141 µM) | 32 µg/mL (≈ 70.5 µM) | 64 µg/mL (≈ 141 µM) | 128 µg/mL (≈ 282 µM) | 512 µg/mL (≈ 1130 µM) | 256 µg/mL (≈ 564 µM) | 256 µg/mL (≈ 564 µM) | 512 µg/mL (≈ 1130 µM) | 128 µg/mL (≈ 282 µM) | 512 µg/mL (≈ 1130 µM) | 512 µg/mL (≈ 1130 µM)
CC(=O)Nc1ccc(S(=O)(=O)Cc2nc3ccccc3n2Cc2ccccc2F)cc1 | 256 µg/mL (≈ 585 µM) | 32 µg/mL (≈ 73.1 µM) | 512 µg/mL (≈ 1170 µM) | 512 µg/mL (≈ 1170 µM) | 64 µg/mL (≈ 146 µM) | 256 µg/mL (≈ 585 µM) | 128 µg/mL (≈ 293 µM) | 128 µg/mL (≈ 293 µM) | 64 µg/mL (≈ 146 µM) | 64 µg/mL (≈ 146 µM) | 32 µg/mL (≈ 73.1 µM) | 512 µg/mL (≈ 1170 µM) | 128 µg/mL (≈ 293 µM)
CCCCCCCCCCCCCCCCCCn1c(CS(=O)(=O)c2ccc(N)cc2)nc2ccccc21 | 512 µg/mL (≈ 948 µM) | 512 µg/mL (≈ 948 µM) | 64 µg/mL (≈ 119 µM) | 64 µg/mL (≈ 119 µM) | 512 µg/mL (≈ 948 µM) | 512 µg/mL (≈ 948 µM) | 512 µg/mL (≈ 948 µM) | 512 µg/mL (≈ 948 µM) | 512 µg/mL (≈ 948 µM) | 512 µg/mL (≈ 948 µM) | 256 µg/mL (≈ 474 µM) | 512 µg/mL (≈ 948 µM) | 512 µg/mL (≈ 948 µM)
